According to ChEMBL document CHEMBL1255410, “Activity of the investigational fluoroquinolone finafloxacin against ciprofloxacin-sensitive and -resistant Acinetobacter baumannii isolates” (2010):
Values after ≈ are worked out from the molar mass of the structure shown.

What was measured:
[1] = test system: Acinetobacter baumannii; assay: Antimicrobial activity against Acinetobacter baumannii isolate 15 at pH 5.8; assay type: functional
Outline: (§1)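 MIC by agar dilution on Mueller-Hinton agar acidified to pH 5.8 with HCl before antibiotic-containing plates were poured. Agar pH was rechecked once the agar had solidified. Isolates had characterized gyrA/parC genes. Plates for both drugs were made the same day from fresh media, and MICs were read in parallel with the standard-pH set.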

[2] = test system: Acinetobacter baumannii; assay: Antimicrobial activity against Acinetobacter baumannii isolate 20 harboring GyrA Ser83-Leu mutation at pH 5.8; assay type: functional; outline: as §1
[3] = test system: Acinetobacter baumannii; assay: Antimicrobial activity against Acinetobacter baumannii isolate 54 harboring GyrA Ser83-Leu and ParC Ser80-Leu mutation at pH 7.2; assay type: functional
Outline: (§2)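 Agar dilution MIC on Mueller-Hinton agar. For the acidic condition, HCl was added to bring the agar to pH 5.8 before pouring the antibiotic plates, and the pH was checked after the agar set. The standard condition was pH 7.2. Both drugs' plates were made the same day from fresh medium, and MICs were read at the same time.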

[4] = test system: Acinetobacter baumannii; assay: Antimicrobial activity against Acinetobacter baumannii isolate 3 at pH 5.8; assay type: functional; outline: as §1
[5] = test system: Acinetobacter baumannii; assay: Antimicrobial activity against Acinetobacter baumannii isolate 39 harboring GyrA Ser83-Leu mutation at pH 5.8; assay type: functional; outline: as §2
[6] = test system: Acinetobacter baumannii; assay: Antimicrobial activity against Acinetobacter baumannii isolate 5 at pH 7.2; assay type: functional; outline: as §2
[7] = test system: Acinetobacter baumannii; assay: Antimicrobial activity against Acinetobacter baumannii isolate 65 harboring GyrA Ser83-Leu and ParC Ser80-Leu mutation at pH 5.8; assay type: functional
Outline: (§3)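 Agar dilution MIC on Mueller-Hinton agar acidified to pH 5.8 with HCl before the antibiotic-containing plates were poured. Agar pH was checked after solidifying. Plates were made the same day from fresh medium. Both fluoroquinolones were tested simultaneously against A. baumannii isolates with characterized gyrA/parC genes. MICs are in μg/ml.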

[8] = test system: Acinetobacter baumannii; assay: Antimicrobial activity against Acinetobacter baumannii isolate 11 at pH 7.2; assay type: functional
Outline: (§4)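 MIC by agar dilution on Mueller-Hinton agar under standard conditions (pH 7.2), against isolates with characterized gyrA/parC genes. Agar pH was checked after solidifying. Plates for both drugs were prepared the same day from freshly made media, and MICs were determined simultaneously with the pH 5.8 set.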

[9] = test system: Acinetobacter baumannii; assay: Antimicrobial activity against Acinetobacter baumannii isolate 49 harboring GyrA Ser83-Leu and ParC Ser80-Leu mutation at pH 5.8; assay type: functional; outline: as §2
[10] = test system: Acinetobacter baumannii; assay: Antimicrobial activity against adeB overexpressing Acinetobacter baumannii isolate 67 harboring GyrA Ser83-Leu and ParC Ser80-Leu mutation at pH 5.8; assay type: functional; outline: as §3
[11] = test system: Acinetobacter baumannii; assay: Antimicrobial activity against Acinetobacter baumannii isolate 32 harboring GyrA Ser83-Leu mutation at pH 7.2; assay type: functional; outline: as §2
[12] = test system: Acinetobacter baumannii; assay: Antimicrobial activity against Acinetobacter baumannii isolate 37 harboring GyrA Ser83-Leu mutation at pH 7.2; assay type: functional; outline: as §2
[13] = test system: Acinetobacter baumannii; assay: Antimicrobial activity against Acinetobacter baumannii isolate 6 at pH 7.2; assay type: functional
Outline: (§5)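 Agar dilution MIC on Mueller-Hinton agar under standard conditions (pH 7.2). Antibiotic-containing plates were made the same day from freshly prepared medium. Agar pH was checked after solidifying. Both fluoroquinolones were tested simultaneously against A. baumannii isolates with characterized gyrA/parC genes. MICs are in μg/ml.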

[14] = test system: Acinetobacter baumannii; assay: Antimicrobial activity against Acinetobacter baumannii isolate 15 at pH 7.2; assay type: functional; outline: as §4
[15] = test system: Acinetobacter baumannii; assay: Antimicrobial activity against Acinetobacter baumannii isolate 55 harboring GyrA Ser83-Leu and ParC Ser80-Leu mutation at pH 7.2; assay type: functional; outline: as §5
[16] = test system: Acinetobacter baumannii; assay: Antimicrobial activity against Acinetobacter baumannii isolate 48 harboring GyrA Ser83-Leu and ParC Ser80-Leu mutation at pH 5.8; assay type: functional; outline: as §2
[17] = test system: Acinetobacter baumannii; assay: Antimicrobial activity against Acinetobacter baumannii isolate 26 harboring GyrA Ser83-Leu mutation at pH 5.8; assay type: functional; outline: as §1
[18] = test system: Acinetobacter baumannii; assay: Antimicrobial activity against Acinetobacter baumannii isolate 39 harboring GyrA Ser83-Leu mutation at pH 7.2; assay type: functional; outline: as §2
[19] = test system: Acinetobacter baumannii; assay: Antimicrobial activity against Acinetobacter baumannii isolate 44 harboring GyrA Ser83-Leu and ParC Glu84-Lys mutation at pH 7.2; assay type: functional; outline: as §2
[20] = test system: Acinetobacter baumannii; assay: Antimicrobial activity against Acinetobacter baumannii isolate 64 harboring GyrA Ser83-Leu and ParC Ser80-Leu mutation at pH 5.8; assay type: functional; outline: as §3
[21] = test system: Acinetobacter baumannii; assay: Antimicrobial activity against Acinetobacter baumannii isolate 61 harboring GyrA Ser83-Leu and ParC Ser80-Leu mutation at pH 7.2; assay type: functional; outline: as §5
[22] = test system: Acinetobacter baumannii; assay: Antimicrobial activity against Acinetobacter baumannii isolate 66 harboring GyrA Ser83-Leu mutation at pH 7.2; assay type: functional; outline: as §5
[23] = test system: Acinetobacter baumannii; assay: Antimicrobial activity against Acinetobacter baumannii isolate 55 harboring GyrA Ser83-Leu and ParC Ser80-Leu mutation at pH 5.8; assay type: functional; outline: as §2
[24] = test system: Acinetobacter baumannii; assay: Antimicrobial activity against Acinetobacter baumannii isolate 59 harboring GyrA Ser83-Leu and ParC Glu84-Lys mutation at pH 7.2; assay type: functional; outline: as §5
[25] = test system: Acinetobacter baumannii; assay: Antimicrobial activity against Acinetobacter baumannii isolate 42 harboring GyrA Ser83-Leu mutation at pH 5.8; assay type: functional; outline: as §2
[26] = test system: Acinetobacter baumannii; assay: Antimicrobial activity against Acinetobacter baumannii isolate 60 harboring GyrA Ser83-Leu and ParC Ser80-Leu mutation at pH 5.8
[27] = test system: Acinetobacter baumannii; assay: Antimicrobial activity against Acinetobacter baumannii isolate 25 harboring GyrA Ser83-Leu mutation at pH 7.2; assay type: functional; outline: as §4
[28] = test system: Acinetobacter baumannii; assay: Antimicrobial activity against Acinetobacter baumannii isolate 10 at pH 7.2; assay type: functional; outline: as §4
[29] = test system: Acinetobacter baumannii; assay: Antimicrobial activity against Acinetobacter baumannii isolate 22 harboring GyrA Ser83-Leu mutation at pH 5.8; assay type: functional; outline: as §1
[30] = test system: Acinetobacter baumannii; assay: Antimicrobial activity against Acinetobacter baumannii isolate 17 at pH 7.2; assay type: functional; outline: as §4
[31] = test system: Acinetobacter baumannii; assay: Antimicrobial activity against Acinetobacter baumannii isolate 51 harboring GyrA Ser83-Leu and ParC Ser80-Leu mutation at pH 7.2; assay type: functional; outline: as §2
[32] = test system: Acinetobacter baumannii; assay: Antimicrobial activity against Acinetobacter baumannii isolate 17 at pH 5.8; assay type: functional; outline: as §1
[33] = test system: Acinetobacter baumannii; assay: Antimicrobial activity against Acinetobacter baumannii isolate 23 harboring GyrA Glu87-Gly mutation at pH 5.8; assay type: functional; outline: as §1
[34] = test system: Acinetobacter baumannii; assay: Antimicrobial activity against Acinetobacter baumannii isolate 18 at pH 7.2; assay type: functional; outline: as §4
[35] = test system: Acinetobacter baumannii; assay: Antimicrobial activity against Acinetobacter baumannii isolate 4 at pH 7.2; assay type: functional; outline: as §2
[36] = test system: Acinetobacter baumannii; assay: Antimicrobial activity against Acinetobacter baumannii isolate 29 harboring GyrA Ser83-Leu mutation at pH 5.8; assay type: functional; outline: as §1
[37] = test system: Acinetobacter baumannii; assay: Antimicrobial activity against Acinetobacter baumannii isolate 58 harboring GyrA Ser83-Leu and ParC Ser80-Leu mutation at pH 5.8; assay type: functional; outline: as §3
[38] = test system: Acinetobacter baumannii; assay: Antimicrobial activity against Acinetobacter baumannii isolate 35 harboring GyrA Ser83-Leu mutation at pH 7.2; assay type: functional; outline: as §2
[39] = test system: Acinetobacter baumannii; assay: Antimicrobial activity against Acinetobacter baumannii isolate 13 at pH 5.8; assay type: functional; outline: as §1
[40] = test system: Acinetobacter baumannii; assay: Antimicrobial activity against Acinetobacter baumannii isolate 38 harboring GyrA Ser83-Leu mutation at pH 7.2; assay type: functional; outline: as §2
[41] = test system: Acinetobacter baumannii; assay: Antimicrobial activity against Acinetobacter baumannii isolate 12 at pH 7.2; assay type: functional; outline: as §4

N#Cc1c(N2C[C@@H]3NCCO[C@H]3C2)c(F)cc2c(=O)c(C(=O)O)cn(C3CC3)c12 [FINAFLOXACIN]
MIC [1]: 0.12 µg/mL (≈ 0.301 µM)
MIC [2]: 0.06 µg/mL (≈ 0.151 µM)
MIC [3]: 32 µg/mL (≈ 80.3 µM)
MIC [4]: 0.06 µg/mL (≈ 0.151 µM)
MIC [5]: 2 µg/mL (≈ 5.02 µM)
MIC [6]: 0.25 µg/mL (≈ 0.628 µM)
MIC [7]: 8 µg/mL (≈ 20.1 µM)
MIC [8]: 0.25 µg/mL (≈ 0.628 µM)
MIC [9]: 2 µg/mL (≈ 5.02 µM)
MIC [10]: 4 µg/mL (≈ 10 µM)
MIC [11]: 16 µg/mL (≈ 40.2 µM)
MIC [12]: 16 µg/mL (≈ 40.2 µM)
MIC [13]: 0.25 µg/mL (≈ 0.628 µM)
MIC [14]: 1 µg/mL (≈ 2.51 µM)
MIC [15]: 32 µg/mL (≈ 80.3 µM)
MIC [16]: 2 µg/mL (≈ 5.02 µM)
MIC [17]: 2 µg/mL (≈ 5.02 µM)
MIC [18]: 16 µg/mL (≈ 40.2 µM)
MIC [19]: 16 µg/mL (≈ 40.2 µM)
MIC [20]: 4 µg/mL (≈ 10 µM)
MIC [21]: 64 µg/mL (≈ 161 µM)
MIC [22]: 16 µg/mL (≈ 40.2 µM)
MIC [23]: 4 µg/mL (≈ 10 µM)
MIC [24]: 64 µg/mL (≈ 161 µM)
MIC [25]: 2 µg/mL (≈ 5.02 µM)
MIC [26]: 8 µg/mL (≈ 20.1 µM)
MIC [27]: 16 µg/mL (≈ 40.2 µM)
MIC [28]: 0.25 µg/mL (≈ 0.628 µM)
MIC [29]: 1 µg/mL (≈ 2.51 µM)
MIC [30]: 1 µg/mL (≈ 2.51 µM)
MIC [31]: 32 µg/mL (≈ 80.3 µM)
MIC [32]: 0.12 µg/mL (≈ 0.301 µM)
MIC [33]: 1 µg/mL (≈ 2.51 µM)
MIC [34]: 1 µg/mL (≈ 2.51 µM)
MIC [35]: 0.25 µg/mL (≈ 0.628 µM)
MIC [36]: 4 µg/mL (≈ 10 µM)
MIC [37]: 4 µg/mL (≈ 10 µM)
MIC [38]: 16 µg/mL (≈ 40.2 µM)
MIC [39]: 0.12 µg/mL (≈ 0.301 µM)
MIC [40]: 16 µg/mL (≈ 40.2 µM)
MIC [41]: 1 µg/mL (≈ 2.51 µM)
